pEC50: −log10 of the molar value.
What was measured:
[1] = target: T1, Nitric oxide synthase, inducible (Mus musculus, UniProt P29477); test: Inhibition of mouse iNOS expressed in HEK293 cells assessed as NO production in by transient transfection assay; assay type: cell-based
T1 sequence (P29477 whole entry): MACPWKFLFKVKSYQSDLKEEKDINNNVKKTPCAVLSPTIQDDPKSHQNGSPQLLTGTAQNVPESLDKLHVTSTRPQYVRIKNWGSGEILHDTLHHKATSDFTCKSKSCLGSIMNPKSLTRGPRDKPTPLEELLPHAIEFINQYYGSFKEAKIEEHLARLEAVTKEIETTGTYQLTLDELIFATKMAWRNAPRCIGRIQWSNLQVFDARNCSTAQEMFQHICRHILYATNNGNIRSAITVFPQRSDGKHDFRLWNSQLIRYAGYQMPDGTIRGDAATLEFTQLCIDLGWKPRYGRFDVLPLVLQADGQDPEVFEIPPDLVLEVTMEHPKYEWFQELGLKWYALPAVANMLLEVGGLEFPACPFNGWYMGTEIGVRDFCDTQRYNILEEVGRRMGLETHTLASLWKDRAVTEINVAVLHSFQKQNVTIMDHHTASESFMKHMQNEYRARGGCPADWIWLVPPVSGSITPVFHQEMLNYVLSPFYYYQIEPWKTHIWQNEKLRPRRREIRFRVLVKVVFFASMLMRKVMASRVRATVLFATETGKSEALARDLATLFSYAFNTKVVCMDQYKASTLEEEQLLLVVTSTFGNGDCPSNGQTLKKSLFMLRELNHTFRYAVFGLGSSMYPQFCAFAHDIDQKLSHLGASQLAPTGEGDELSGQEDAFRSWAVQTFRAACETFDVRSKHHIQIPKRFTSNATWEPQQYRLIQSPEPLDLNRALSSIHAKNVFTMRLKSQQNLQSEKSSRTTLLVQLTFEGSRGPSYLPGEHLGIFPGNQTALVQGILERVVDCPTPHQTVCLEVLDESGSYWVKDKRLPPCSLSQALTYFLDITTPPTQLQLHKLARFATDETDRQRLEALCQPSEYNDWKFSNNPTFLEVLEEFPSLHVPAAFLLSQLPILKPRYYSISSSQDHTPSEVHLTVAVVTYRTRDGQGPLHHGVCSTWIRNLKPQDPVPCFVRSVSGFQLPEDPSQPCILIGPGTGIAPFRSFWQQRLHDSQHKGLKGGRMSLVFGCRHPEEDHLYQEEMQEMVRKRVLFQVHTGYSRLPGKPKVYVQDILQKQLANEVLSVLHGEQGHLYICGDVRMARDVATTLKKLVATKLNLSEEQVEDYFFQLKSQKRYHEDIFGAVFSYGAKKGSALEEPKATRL
Outline: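 HEK293 cells grown to ~70% confluence in DMEM/10% FBS with pen/strep. Cells transiently transfected with 10 µg human or murine iNOS plasmid (Fugene 6), 4 h at 37 °C, 10% CO2. Trypsinized, plated at 5 × 10⁵ cells/mL and dosed at once; 1400W 100 µM final as positive control. After 18 h, NO read as DAN fluorescence (10 µg/mL, 20 min RT, then NaOH). EC50 from 3 runs, 10-point curves, n = 8/point.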

Mus musculus [2] = test: Reduction of plasma nitrate level in LPS-challenged po dosed BALB/c mouse; assay type: functional
Outline: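 Male Balb/c mice were dosed by oral gavage (90% PEG/5% Tween 80/5% PVP + 90% CMC (0.5% w/v)) at t = 0 h, 30 mg/kg for single-dose lines. LPS 10 mg/kg ip in 0.9% NaCl followed immediately. At 6 h, EDTA plasma was taken for nitrate and drug levels. Nitrate reduction is relative to vehicle; ED50 came from full oral dose-response.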

CYP1A2 = target: T2, CYP1A2 (Homo sapiens, UniProt P05177); test: Inhibition of CYP1A2 at 100 uM; assay type: ADME
T2 sequence (P05177 whole entry): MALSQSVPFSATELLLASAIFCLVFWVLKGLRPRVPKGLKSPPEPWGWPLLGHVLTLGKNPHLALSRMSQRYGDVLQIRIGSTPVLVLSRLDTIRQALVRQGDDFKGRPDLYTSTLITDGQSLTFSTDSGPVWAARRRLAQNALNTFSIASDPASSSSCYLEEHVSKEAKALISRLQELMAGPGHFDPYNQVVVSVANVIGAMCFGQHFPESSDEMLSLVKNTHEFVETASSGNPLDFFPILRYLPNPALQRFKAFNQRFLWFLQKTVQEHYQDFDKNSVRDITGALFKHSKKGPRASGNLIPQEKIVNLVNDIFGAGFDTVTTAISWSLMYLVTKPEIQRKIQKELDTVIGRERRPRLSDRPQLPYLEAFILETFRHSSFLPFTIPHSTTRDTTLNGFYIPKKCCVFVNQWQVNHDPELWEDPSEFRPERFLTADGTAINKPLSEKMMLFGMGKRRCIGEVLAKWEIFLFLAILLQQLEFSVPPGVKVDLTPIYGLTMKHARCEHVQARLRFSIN

CYP2D6 = CYP2D6 (Homo sapiens, UniProt P10635); test: Inhibition of CYP2D6 at 100 uM; assay type: ADME
Sequence of CYP2D6 (P10635 whole entry): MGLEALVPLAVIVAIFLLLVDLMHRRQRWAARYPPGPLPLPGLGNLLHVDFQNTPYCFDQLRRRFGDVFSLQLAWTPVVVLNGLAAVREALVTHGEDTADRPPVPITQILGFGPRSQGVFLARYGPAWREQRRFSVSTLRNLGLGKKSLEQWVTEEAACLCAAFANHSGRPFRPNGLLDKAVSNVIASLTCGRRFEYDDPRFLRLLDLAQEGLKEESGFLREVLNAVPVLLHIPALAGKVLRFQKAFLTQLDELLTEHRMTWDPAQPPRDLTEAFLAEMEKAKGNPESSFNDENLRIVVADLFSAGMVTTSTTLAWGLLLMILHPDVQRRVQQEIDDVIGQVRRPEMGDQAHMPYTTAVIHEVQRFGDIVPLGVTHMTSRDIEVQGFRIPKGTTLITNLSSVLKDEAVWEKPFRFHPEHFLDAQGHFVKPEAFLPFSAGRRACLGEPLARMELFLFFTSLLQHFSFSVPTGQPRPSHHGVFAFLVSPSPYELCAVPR

Cytochrome P450 2C9 = Cytochrome P450 2C9 (Homo sapiens, UniProt P11712); test: Inhibition of CYP2C9; assay type: ADME
Sequence of Cytochrome P450 2C9 (P11712 whole entry): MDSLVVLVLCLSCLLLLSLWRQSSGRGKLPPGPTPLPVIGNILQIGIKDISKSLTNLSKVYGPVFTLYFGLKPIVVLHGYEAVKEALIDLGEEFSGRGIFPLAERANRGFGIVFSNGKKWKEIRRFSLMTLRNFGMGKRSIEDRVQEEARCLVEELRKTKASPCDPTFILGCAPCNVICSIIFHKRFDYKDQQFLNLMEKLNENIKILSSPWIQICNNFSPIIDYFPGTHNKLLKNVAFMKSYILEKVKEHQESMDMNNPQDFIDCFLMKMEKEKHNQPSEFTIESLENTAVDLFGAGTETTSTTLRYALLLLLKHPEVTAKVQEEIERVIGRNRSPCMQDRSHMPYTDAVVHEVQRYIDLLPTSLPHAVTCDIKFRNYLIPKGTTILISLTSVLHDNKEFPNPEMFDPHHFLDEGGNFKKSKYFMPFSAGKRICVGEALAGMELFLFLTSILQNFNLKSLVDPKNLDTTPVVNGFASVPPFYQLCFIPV

[3] = Cmax in mouse at 10 mg/kg, po; assay type: ADME, organism-based; design: dose 10 mg/kg, route oral; conditions: in vivo
[4] = Tmax in mouse at 10 mg/kg, po; assay type: ADME, organism-based; design: dose 10 mg/kg, route oral; conditions: in vivo
[5] = Half life in mouse at 10 mg/kg, po; assay type: ADME, organism-based; design: dose 10 mg/kg, route oral; conditions: in vivo
[6] = AUC in mouse at 10 mg/kg, po; assay type: ADME, organism-based; design: dose 10 mg/kg, route oral; conditions: plasma
[7] = Plasma clearance in mouse at 10 mg/kg, po; assay type: ADME, organism-based; design: dose 10 mg/kg, route oral
Mus musculus [8] = test: Antinociceptive activity against formalin-induced phase 2 pain in mouse paw assessed as pain behavior at 100 mg/kg, po pretreated 30 mins before formalin challenge relative to control; assay type: functional
Outline: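 Mice were dosed 100 mg/kg po (PEG/Tween 80/PVP + CMC vehicle) 30 min before 20 µL formalin into the left hind paw. Phase II pain-behavior duration was timed 25–45 min post-injection by a single observer. Results are mean ± SE, n = 5–6 mice, compared to vehicle by one-way ANOVA with post hoc tests.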

Mus musculus [9] = test: Volume of distribution in mouse at 10 mg/kg, po; assay type: ADME, organism-based; design: dose 10 mg/kg, route oral; conditions: in vivo
[10] = target: Voltage-gated inwardly rectifying potassium channel KCNH2 (Homo sapiens, UniProt Q12809); test: Activity at human ERG by patch clamp assay
Sequence of Voltage-gated inwardly rectifying potassium channel KCNH2 (Q12809 whole entry): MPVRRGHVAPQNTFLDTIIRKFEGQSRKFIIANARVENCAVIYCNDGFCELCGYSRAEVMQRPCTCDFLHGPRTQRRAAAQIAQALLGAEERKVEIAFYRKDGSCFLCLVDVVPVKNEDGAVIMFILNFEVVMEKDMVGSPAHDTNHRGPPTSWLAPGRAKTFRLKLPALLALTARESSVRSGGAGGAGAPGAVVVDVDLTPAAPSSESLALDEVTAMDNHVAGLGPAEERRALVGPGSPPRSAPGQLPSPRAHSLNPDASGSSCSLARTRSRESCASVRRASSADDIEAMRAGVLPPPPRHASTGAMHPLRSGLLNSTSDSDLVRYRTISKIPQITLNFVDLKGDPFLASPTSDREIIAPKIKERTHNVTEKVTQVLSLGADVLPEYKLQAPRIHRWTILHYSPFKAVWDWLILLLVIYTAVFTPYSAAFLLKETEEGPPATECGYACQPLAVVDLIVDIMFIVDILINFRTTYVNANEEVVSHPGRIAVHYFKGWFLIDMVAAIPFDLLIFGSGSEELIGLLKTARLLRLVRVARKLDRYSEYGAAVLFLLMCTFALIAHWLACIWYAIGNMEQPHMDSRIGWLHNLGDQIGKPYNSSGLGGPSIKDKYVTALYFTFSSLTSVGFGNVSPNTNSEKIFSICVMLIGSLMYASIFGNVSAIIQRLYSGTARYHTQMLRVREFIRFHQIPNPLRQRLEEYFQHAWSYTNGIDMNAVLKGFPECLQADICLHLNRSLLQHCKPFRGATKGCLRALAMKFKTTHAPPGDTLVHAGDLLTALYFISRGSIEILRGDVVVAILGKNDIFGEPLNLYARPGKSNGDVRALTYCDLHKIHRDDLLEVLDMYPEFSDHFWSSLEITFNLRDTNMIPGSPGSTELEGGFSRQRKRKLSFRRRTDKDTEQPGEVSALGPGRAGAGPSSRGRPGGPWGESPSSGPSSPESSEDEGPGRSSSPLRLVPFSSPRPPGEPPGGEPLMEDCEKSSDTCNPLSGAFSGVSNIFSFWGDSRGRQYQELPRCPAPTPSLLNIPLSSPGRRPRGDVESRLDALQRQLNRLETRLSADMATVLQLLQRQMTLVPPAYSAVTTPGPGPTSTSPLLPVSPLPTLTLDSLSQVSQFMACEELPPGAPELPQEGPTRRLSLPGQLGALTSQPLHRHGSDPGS

In the case of CC1=C(C(=O)N(Cc2cc(=O)[nH]c3c(F)c(F)ccc23)c2cccc(Cl)c2)CNCC1, the pEC50 [1] was 7.24, the ED50 (Mus musculus [2]) was 16 mg/kg and the inhibition at 100 µM (CYP1A2) was < 50%. The inhibition at 100 µM (CYP2D6) was < 50%.

Work on Cc1ncsc1C(=O)N(Cc1cc(=O)[nH]c2c(F)c(F)ccc12)c1cccc(Cl)c1 yielded a pEC50 [1] of 7.49, an ED50 (Mus musculus [2]) of 13 mg/kg and a pEC50 (Cytochrome P450 2C9) of 4.66. The inhibition at 100 µM (CYP2D6) was < 50%.

In the case of Cc1ncsc1C(=O)N(Cc1c[n+]([O-])cc2c(F)c(F)ccc12)c1cccc(Cl)c1, the pEC50 [1] was 7.13, the pEC50 (Cytochrome P450 2C9) was 4.26 and the inhibition at 100 µM (CYP1A2) was < 50%. The inhibition at 100 µM (CYP2D6) was < 50%.

For Cc1ncsc1C(=O)N(Cc1cc(=O)[nH]c2c(F)cccc12)c1cccc(Cl)c1, the pEC50 [1] was 6.92, the ED50 (Mus musculus [2]) was 10 mg/kg and the Cmax [3] was 1400 nM. The Tmax [4] was 30 min, the half-life [5] was 54 min and the AUC [6] was 450 ng·h/mL. The CL/F [7] was > 100 mL/min/kg, the pEC50 (Cytochrome P450 2C9) was 4.48 and the inhibition at 100 µM (CYP1A2) was < 50%. The inhibition at 100 µM (CYP2D6) was < 50%, the Activity (Mus musculus [8]) was 40% and the Vdss (Mus musculus [9]) was 1.6 L/kg.

With Cn1cncc1C(=O)N(Cc1cc(=O)[nH]c2c(F)c(F)ccc12)c1cccc(Cl)c1 the pEC50 [1] was 7.85, the ED50 (Mus musculus [2]) was 5 mg/kg and the Cmax [3] was 2200 nM. For the same molecule, the Tmax [4] was 15 min, the half-life [5] was 66 min and the AUC [6] was 520 ng·h/mL. The CL/F [7] was > 100 mL/min/kg, the pEC50 (Cytochrome P450 2C9) was 4.60 and the pEC50 [10] was 5.10. The Activity (Mus musculus [8]) was 65% and the Vdss (Mus musculus [9]) was 1.1 L/kg.

In the case of CC(C)C(=O)N(Cc1cc(=O)[nH]c2c(F)cccc12)c1cccc(Cl)c1, the pEC50 [1] was 5.57, the inhibition at 100 µM (CYP1A2) was < 50% and the inhibition at 100 µM (CYP2D6) was < 50%.

From ChEMBL document CHEMBL1138485, “Discovery of inducible nitric oxide synthase (iNOS) inhibitor development candidate KD7332, part 1: Identification of a novel, potent, and selective series of quinolinone iNOS dimerization inhibitors that are orally active in rodent pain models” (J Med Chem, 2009)
